Assay results as given in ChEMBL document CHEMBL4020718, “Trifluoromethyl arylamides with antileukemia effect and intracellular inhibitory activity over serine/arginine-rich protein kinases (SRPKs)” (Eur J Med Chem, 2017).
Activity calls are given as the source filed them. The rule behind the calls is not given here.

Key:
NALM-6 [1] = experiment: Induction of autophagy in human NALM6 cells at 20 uM after 24 hrs by acridin orange staining based fluorescence microscopy; assay type: functional, cell-based
How it was run: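 Nalm6 (7x10^4/well) exposed 24 h to 20 µM or 0.4% DMSO, washed in PBS, stained with 1 µM acridine orange at 37 °C for 15 min, washed, resuspended in PBS; autophagosomes (red fluorescence) viewed by fluorescence microscopy; three experiments.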

NALM-6 [2] = experiment: Induction of apoptosis in human NALM6 cells assessed as late apoptotic cells at 20 uM after 12 hrs by Annexin-V/FITC propidium iodide staining based flow cytometric analysis (reference value: 0.45%); assay type: functional
NALM-6 [3] = experiment: Induction of apoptosis in human NALM6 cells assessed as necrotic cells at 20 uM after 12 hrs by Annexin-V/FITC propidium iodide staining based flow cytometric analysis (reference value: 0.04%); assay type: functional
NALM-6 [4] = experiment: Effect on actin expression level in human NALM6 cells at 20 uM after 24 hrs by qRT-PCR analysis; assay type: ADME, cell-based; conditions: nalm-6, 24 h
NALM-6 [5] = experiment: Synergistic cytotoxicity against human NALM6 cells assessed as reduction in cell viability by measuring combination index at 17.9 uM after 48 hrs in presence of 1 nM vincristine by MTT assay; assay type: functional
NALM-6 [6] = experiment: Induction of apoptosis in human NALM6 cells assessed as early apoptotic cells at 20 uM after 24 hrs by Annexin-V/FITC propidium iodide staining based flow cytometric analysis (reference value: 8.22%); assay type: functional
HL-60 [7] = experiment: Antiproliferative activity against human HL60 cells at 20 uM by trypan blue dye exclusion assay; assay type: functional, cell-based; conditions: TDE = time-dependent effect
How it was run: (§1)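 Nalm6 at 1x10^4 or HL60 at 1.5x10^4 cells per well exposed to 20 µM; DMSO (0.4% v/v) as control. Viable cells counted by trypan blue exclusion on a hemocytometer at 0, 24, 48, 72 and 96 h; growth inhibition relative to control.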

NALM-6 [8] = experiment: Cytotoxicity against human NALM6 cells assessed as cell growth inhibition at 20 uM after 96 hrs by trypan blue dye exclusion assay relative to control; assay type: functional; conditions: NALM-6, 96 h, read-out: GI; how it was run: as §1
NALM-6 [9] = experiment: Induction of apoptosis in human NALM6 cells assessed as necrotic cells at 20 uM after 24 hrs by Annexin-V/FITC propidium iodide staining based flow cytometric analysis (reference value: 0%); assay type: functional
HL-60 [10] = experiment: Cytotoxicity against human HL60 cells assessed as reduction in cell viability up to 200 uM after 48 hrs by MTT assay; assay type: functional, cell-based
How it was run: (§2)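 Cells (7x10^4/well) in RPMI-1640 with 10% FBS, 37 °C, 5% CO2; exposed to compound dilutions 0–200 µM (medium with 10% FBS, 0.4% DMSO) for 48 h. MTT added, 3 h at 37 °C, formazan dissolved in DMSO, absorbance 540 nm. IC50 from concentration–response; means ± standard deviation of three independent experiments.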

NALM-6 [11] = experiment: Cytotoxicity against human NALM6 cells assessed as reduction in cell viability up to 200 uM after 48 hrs by MTT assay; assay type: functional, cell-based; how it was run: as §2
NALM-6 [12] = experiment: Effect on SRPK2 expression level in human NALM6 cells at 20 uM after 24 hrs by Western blot analysis; assay type: functional, cell-based
How it was run: (§3)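 Nalm6 treated 24 h at 20 µM (DMSO vehicle control), lysed at 2x10^7 cells/mL in PBS with 1% NP40, 1 mM EDTA, 150 mM NaCl, 10 mM Tris pH 7.4 plus protease/phosphatase inhibitors; on ice 10 min, sonicated, spun 15000 xg; SDS-PAGE, PVDF, milk block overnight, primary and secondary antibody 2 h each; representative of three.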

PBMC = experiment: Cytotoxicity against PHA-stimulated human PBMC assessed as reduction in cell viability at 25 uM after 48 hrs by MTT assay; assay type: cell-based
How it was run: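 Primary peripheral blood mononuclear cells seeded 1x10^5/well in complete RPMI; treated with 25 µM for 48 h. Viability by MTT (3 h, 37 °C, DMSO solubilization, 540 nm), vehicle taken as 100% viability; triplicate experiments, means ± standard deviation.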

NALM-6 [13] = experiment: Synergistic cytotoxicity against human NALM6 cells assessed as reduction in cell viability by measuring combination index at 8.9 uM after 48 hrs in presence of 0.5 nM vincristine by MTT assay; assay type: functional
Jurkat = experiment: Cytotoxicity against human Jurkat cells assessed as reduction in cell viability up to 200 uM after 48 hrs by MTT assay; assay type: functional, cell-based; how it was run: as §2
NALM-6 [14] = experiment: Antiproliferative activity against human NALM6 cells at 20 uM by trypan blue dye exclusion assay; assay type: functional, cell-based; conditions: TDE = time-dependent effect; how it was run: as §1
NALM-6 [15] = experiment: Effect on SRPK1 expression level in human NALM6 cells at 20 uM after 24 hrs by Western blot analysis; assay type: functional, cell-based; how it was run: as §3
NALM-6 [16] = experiment: Effect on actin expression level in human NALM6 cells at 20 uM after 24 hrs by Western blot analysis; assay type: ADME, cell-based; conditions: nalm-6, 24 h; how it was run: as §3
NALM-6 [17] = experiment: Induction of apoptosis in human NALM6 cells assessed as viable cells at 20 uM after 24 hrs by Annexin-V/FITC propidium iodide staining based flow cytometric analysis (reference value: 90.10%); assay type: functional; conditions: NALM-6, 24 h, read-out: Activity
NALM-6 [18] = experiment: Induction of apoptosis in human NALM6 cells assessed as viable cells at 20 uM after 12 hrs by Annexin-V/FITC propidium iodide staining based flow cytometric analysis (reference value: 92.11%); assay type: functional; conditions: NALM-6, 12 h, read-out: Activity
NALM-6 [19] = experiment: Induction of apoptosis in human NALM6 cells assessed as early apoptotic cells at 20 uM after 12 hrs by Annexin-V/FITC propidium iodide staining based flow cytometric analysis (reference value: 7.40%); assay type: functional
HL-60 [20] = experiment: Cytotoxicity against human HL60 cells assessed as cell growth inhibition at 20 uM after 96 hrs by trypan blue dye exclusion assay relative to control; assay type: functional; conditions: HL-60, 96 h, read-out: GI; how it was run: as §1
NALM-6 [21] = experiment: Induction of apoptosis in human NALM6 cells assessed as late apoptotic cells at 20 uM after 24 hrs by Annexin-V/FITC propidium iodide staining based flow cytometric analysis (reference value: 1.68%); assay type: functional
NALM-6 [22] = experiment: Synergistic cytotoxicity against human NALM6 cells assessed as reduction in cell viability by measuring combination index at 4.3 uM after 48 hrs in presence of 0.5 nM vincristine by MTT assay; assay type: functional
Homo sapiens [23] = species on record: Homo sapiens; experiment: Inhibition of SRPK in human NALM6 cells assessed as decrease in RON mRNA expression level at 20 uM after 24 hrs by qRT-PCR analysis; assay type: cell-based
How it was run: (§4)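 Nalm6 given 20 µM for 24 h with 0.4% DMSO control; mRNA isolated with Tri Reagent, quantified spectrophotometrically, integrity checked on 1% agarose, then RT-PCR for target transcripts; one representative of three experiments.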

Homo sapiens [24] = species on record: Homo sapiens; experiment: Inhibition of SRPK in human NALM6 cells assessed as decrease in VEGF mRNA expression level at 20 uM after 24 hrs by qRT-PCR analysis; assay type: cell-based; how it was run: as §4
NALM-6 [25] = experiment: Synergistic cytotoxicity against human NALM6 cells assessed as reduction in cell viability by measuring combination index at 8.5 uM after 48 hrs in presence of 1 nM vincristine by MTT assay; assay type: functional
Homo sapiens [26] = species on record: Homo sapiens; experiment: Inhibition of SRPK in human NALM6 cells assessed as decrease in MAP2K2 mRNA expression level at 20 uM after 24 hrs by qRT-PCR analysis; assay type: cell-based; how it was run: as §4
Homo sapiens [27] = species on record: Homo sapiens; experiment: Inhibition of SRPK in human NALM6 cells assessed as decrease in MAP2K1 mRNA expression level at 20 uM after 24 hrs by qRT-PCR analysis; assay type: cell-based; how it was run: as §4
Homo sapiens [28] = species on record: Homo sapiens; experiment: Inhibition of SRPK in human NALM6 cell lysates assessed as reduction in phospho-SR epitopes signal at 20 uM after 24 hrs by Western blot analysis; how it was run: as §3
[29] = Homo sapiens, HL-60, 48 h, read-out: IC50
[30] = Homo sapiens, NALM-6, 48 h, read-out: IC50
[31] = Homo sapiens, Jurkat, 48 h, read-out: IC50

SMILES | Activity (NALM-6 [1]) | Activity (NALM-6 [2]) | Activity (NALM-6 [3]) | Activity (NALM-6 [4]) | Activity (NALM-6 [6]) | Activity (HL-60 [7]) | inhibition of growth at 20 µM (NALM-6 [8]) | Activity (NALM-6 [9]) | IC50 (HL-60 [10]; [29]) | IC50 (NALM-6 [11]; [30]) | Activity (NALM-6 [12]) | Activity (PBMC) | IC50 (Jurkat; [31]) | Activity (NALM-6 [14]) | Activity (NALM-6 [15]) | Activity (NALM-6 [16]) | viability at 20 µM (NALM-6 [17]) | viability at 20 µM (NALM-6 [18]) | Activity (NALM-6 [19]) | inhibition of growth at 20 µM (HL-60 [20]) | also measured
O=C(Nc1cc(C(F)(F)F)ccc1Nc1ccc(Br)cc1)c1cccnc1Cl | Active | 0.52% | 0% | Non-Toxic | 11.91% | Tde | 37% | 0.07% | 14.2 µM | 35.7 µM | inactive | Toxic | 20.6 µM | Tde | inactive | Non-Toxic | 86.8% | 87.9% | 11.7% | 33% | CI (NALM-6 [5]): 1.02; CI (NALM-6 [13]): 0.57; Activity (NALM-6 [21]): 1.16%
O=C(Nc1cc(C(F)(F)F)ccc1NC1CCCCC1)c1ccncc1 | – | – | – | – | – | – | – | – | 59.2 µM | 59 µM | – | – | 80.9 µM | – | – | – | – | – | – | – | –
O=C(Nc1cc(C(F)(F)F)ccc1N1CCCCC1)c1cccnc1 | – | – | – | – | – | – | – | – | – | – | – | – | – | – | – | – | – | – | – | – | IC50 (HL-60 [10]; hl-60): Not Active; IC50 (NALM-6 [11]; nalm-6): Not Active; IC50 (Jurkat; jurkat): Not Active
O=C(Nc1cc(C(F)(F)F)ccc1Nc1ccc(Br)cc1)c1cccnc1 | Active | 0.67% | 0% | Non-Toxic | 14.66% | Tde | 66% | 0.01% | 8.5 µM | 17 µM | inactive | Non-Toxic | 17.8 µM | Tde | inactive | Non-Toxic | 84.4% | 87% | 12.33% | 38% | CI (NALM-6 [22]): 0.45; inhibition (Homo sapiens [23]): Active; inhibition (Homo sapiens [24]): Active; CI (NALM-6 [25]): 0.78; inhibition (Homo sapiens [26]): Active; inhibition (Homo sapiens [27]): Active; inhibition (Homo sapiens [28]): Active; Activity (NALM-6 [21]): 0.92%
O=C(Nc1cc(C(F)(F)F)ccc1NC1CCCCC1)c1cccnc1 | – | – | – | – | – | – | – | – | 48.3 µM | 52.3 µM | – | – | – | – | – | – | – | – | – | – | IC50 (Jurkat; jurkat): Not Active
